Measurements from ChEMBL document CHEMBL4325889, “Natural products hybrids: 3,5,4'-Trimethoxystilbene-5,6,7-trimethoxyflavone chimeric analogs as potential cytotoxic agents against diverse human cancer cells” (Eur J Med Chem, 2019).

Assays:
SR = test: Growth inhibition of human SR cells at 10 uM after 48 hrs by SRB assay relative to control; assay type: functional; conditions: read-out: GI
How it was run: (§1)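 NCI screen against its human cancer cell line panel by the standard NCI protocol, SRB protein stain. Single dose of 10 μM. Percent growth inhibition versus control; values above 100% mean the cell population fell below the starting number. Each value is the mean of duplicates.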

HOP-92 = test: Growth inhibition of human HOP92 cells at 10 uM after 48 hrs by SRB assay relative to control; assay type: functional; conditions: HOP-92, 48 h, read-out: GI
How it was run: (§2)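 Screened at the National Cancer Institute by the standard NCI protocol using the sulforhodamine B assay, which measures cellular protein. Single dose of 10 µM. Result is percent growth inhibition; values above 100% mean cell number fell below the initial population. Values are the average of duplicates.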

HCT-116 = test: Growth inhibition of human HCT116 cells at 10 uM after 48 hrs by SRB assay relative to control; assay type: functional; conditions: HCT-116, 48 h, read-out: GI; how it was run: as §2
HCT-15 = test: Growth inhibition of human HCT15 cells at 10 uM after 48 hrs by SRB assay relative to control; assay type: functional; conditions: HCT-15, 48 h, read-out: GI; how it was run: as §2
HT-29 = test: Growth inhibition of human HT-29 cells at 10 uM after 48 hrs by SRB assay relative to control; assay type: functional; conditions: HT-29, 48 h, read-out: GI; how it was run: as §2
KM12 = test: Growth inhibition of human KM12 cells at 10 uM after 48 hrs by SRB assay relative to control; assay type: functional; conditions: KM12, 48 h, read-out: GI; how it was run: as §2
SW-620 = test: Growth inhibition of human SW620 cells at 10 uM after 48 hrs by SRB assay relative to control; assay type: functional; conditions: SW-620, 48 h, read-out: GI; how it was run: as §1
SF-268 = test: Growth inhibition of human SF268 cells at 10 uM after 48 hrs by SRB assay relative to control; assay type: functional; conditions: SF-268, 48 h, read-out: GI; how it was run: as §2
SNB-19 = test: Growth inhibition of human SNB19 cells at 10 uM after 48 hrs by SRB assay relative to control; assay type: functional; conditions: SNB-19, 48 h, read-out: GI; how it was run: as §1
U-251 = test: Growth inhibition of human U251 cells at 10 uM after 48 hrs by SRB assay relative to control; assay type: functional; conditions: U-251, 48 h, read-out: GI; how it was run: as §1
SK-MEL-2 = test: Growth inhibition of human SK-MEL-2 cells at 10 uM after 48 hrs by SRB assay relative to control; assay type: functional; conditions: SK-MEL-2, 48 h, read-out: GI; how it was run: as §2
SK-MEL-5 = test: Growth inhibition of human SK-MEL-5 cells at 10 uM after 48 hrs by SRB assay relative to control; assay type: functional; conditions: SK-MEL-5, 48 h, read-out: GI; how it was run: as §2
UACC-62 = test: Growth inhibition of human UACC62 cells at 10 uM after 48 hrs by SRB assay relative to control; assay type: functional; conditions: UACC-62, 48 h, read-out: GI; how it was run: as §1
IGROV-1 = test: Growth inhibition of human IGROV1 cells at 10 uM after 48 hrs by SRB assay relative to control; assay type: functional; conditions: IGROV-1, 48 h, read-out: GI; how it was run: as §2
OVCAR-3 = test: Growth inhibition of human OVCAR3 cells at 10 uM after 48 hrs by SRB assay relative to control; assay type: functional; conditions: OVCAR-3, 48 h, read-out: GI; how it was run: as §2
OVCAR-5 = test: Growth inhibition of human OVCAR5 cells at 10 uM after 48 hrs by SRB assay relative to control; assay type: functional; conditions: OVCAR-5, 48 h, read-out: GI; how it was run: as §2
OVCAR-8 = test: Growth inhibition of human OVCAR8 cells at 10 uM after 48 hrs by SRB assay relative to control; assay type: functional; conditions: OVCAR-8, 48 h, read-out: GI; how it was run: as §2
ACHN = test: Growth inhibition of human ACHN cells at 10 uM after 48 hrs by SRB assay relative to control; assay type: functional; conditions: read-out: GI; how it was run: as §2
CAKI-1 = test: Growth inhibition of human Caki1 cells at 10 uM after 48 hrs by SRB assay relative to control; assay type: functional; conditions: CAKI-1, 48 h, read-out: GI; how it was run: as §2
MDA-MB-468 = test: Growth inhibition of human MDA-MB-468 cells at 10 uM after 48 hrs by SRB assay relative to control; assay type: functional; conditions: MDA-MB-468, 48 h, read-out: GI; how it was run: as §2
L132 = test: Cytotoxicity against human L-132 cells after 48 hrs by MTT assay; assay type: cell-based; conditions: L132, 48 h
How it was run: (§3)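 Normal human lung epithelial L132 and ovarian epithelial IOSE-80PC cells were tested by MTT viability assay, and IC50 was determined.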

[1] = Cytotoxicity against human IOSE-80PC cells after 48 hrs by MTT assay; assay type: cell-based; how it was run: as §3

SMILES	inhibition of growth at 10 µM (SR) [%]	inhibition of growth at 10 µM (HOP-92) [%]	inhibition of growth at 10 µM (HCT-116) [%]	inhibition of growth at 10 µM (HCT-15) [%]	inhibition of growth at 10 µM (HT-29) [%]	inhibition of growth at 10 µM (KM12) [%]	inhibition of growth at 10 µM (SW-620) [%]	inhibition of growth at 10 µM (SF-268) [%]	inhibition of growth at 10 µM (SNB-19) [%]	inhibition of growth at 10 µM (U-251) [%]	inhibition of growth at 10 µM (SK-MEL-2) [%]	inhibition of growth at 10 µM (SK-MEL-5) [%]	inhibition of growth at 10 µM (UACC-62) [%]	inhibition of growth at 10 µM (IGROV-1) [%]	inhibition of growth at 10 µM (OVCAR-3) [%]	inhibition of growth at 10 µM (OVCAR-5) [%]	inhibition of growth at 10 µM (OVCAR-8) [%]	inhibition of growth at 10 µM (ACHN) [%]	inhibition of growth at 10 µM (CAKI-1) [%]	inhibition of growth at 10 µM (MDA-MB-468) [%]	other results
COc1cc2oc(-c3cccc(C(=O)Nc4ccccc4)c3)cc(=O)c2c(O)c1OC	4.29	94.7	53.7	7.23	45.9	42.2	5.67	63	42.3	63.1	35	28.3	61.1	14.6	29.9	5.59	84.6	42	51.1	30.6	
COc1cc2oc(-c3cccc(NC(=O)c4ccccc4)c3)cc(=O)c2c(OC)c1OC	68.4	52.4	32.3	34.8	22.9	35.6	8.49	27.7	8.59	16.3	23.2	36.8	33.2	21.6	15.8	-0.09	39	38.4	12.8	15.8	
COc1ccccc1C(=O)Nc1cccc(-c2cc(=O)c3c(OC)c(OC)c(OC)cc3o2)c1		100	63.3	58.5	75.4	61.6	36.6	45.5	63.8	61	68.8	75	56.9	57.1	48.6	18.8	61.3	57	34.9	60.8	IC50 (L132): > 100 µM; IC50 [1]: > 100 µM
COc1cc2oc(-c3cccc(C(=O)Nc4ccc5c(c4)OCO5)c3)cc(=O)c2c(O)c1OC	24.1	27	43	6.45	23.7	29.4	15.5	41.3	27.9	44.2	10.1	16	18.6	18.4	10.5	11.1	69.4	24.8	23.1	45.4	
COc1ccccc1C(=O)Nc1cccc(-c2cc(=O)c3c(O)c(OC)c(OC)cc3o2)c1	16.5	5.45	11.7	3.51	2.63	5.13	10.5	8.58	25.4	33.1	0.56	13.4	30.2	3.04	-14.6	5.27	17.5	5.14	9.48	-22.9	
